Columns and labels:
[1] = biological target: Sphingosine 1-phosphate receptor 1 (Homo sapiens, UniProt P21453); experiment: Agonist activity at human S1P1 receptor expressed in CHOK1 cell membranes by [35S]GTPgammaS binding assay; type: functional, CHO-K1
How it was run: (§1)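 Membranes of CHO-K1 cells transfected with human S1P1 or S1P3. Phosphorylated compounds tested. Buffer: 50 mM HEPES pH 7.5, 100 mM NaCl, 5 mM MgCl2, 0.05 mg/mL saponin, with GDP and DTT. Started with [35S]GTPγS plus membrane, 60 min at room temperature, then filter harvest and scintillation counting. Binding expressed as % of 20 µM Sph-1-P response, blank-corrected, n = 2.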

[2] = biological target: Sphingosine 1-phosphate receptor 3 (Homo sapiens, UniProt Q99500); experiment: Agonist activity at human S1P3 receptor expressed in CHOK1 cell membranes by [35S]GTPgammaS binding assay; type: functional, CHO-K1; how it was run: as §1
Sphingosine 1-phosphate receptor 3, sequence (Q99500 whole entry): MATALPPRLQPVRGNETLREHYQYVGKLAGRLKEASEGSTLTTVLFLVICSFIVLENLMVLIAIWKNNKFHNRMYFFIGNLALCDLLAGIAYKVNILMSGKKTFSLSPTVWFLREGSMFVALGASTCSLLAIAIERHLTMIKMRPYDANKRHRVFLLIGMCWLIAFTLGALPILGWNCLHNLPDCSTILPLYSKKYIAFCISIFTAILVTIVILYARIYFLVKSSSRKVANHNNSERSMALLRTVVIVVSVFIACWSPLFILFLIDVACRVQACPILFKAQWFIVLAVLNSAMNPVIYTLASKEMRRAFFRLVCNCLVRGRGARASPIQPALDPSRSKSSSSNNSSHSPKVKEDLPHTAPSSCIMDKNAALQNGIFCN

Homo sapiens = species on record: Homo sapiens; experiment: Selectivity index, ratio of EC50 for human S1P3 receptor to EC50 for human S1P1 receptor
Rattus norvegicus [3] = experiment: Immunosuppressive activity in Lewis rat injected with WKAH/Hkm rat spleen cells assessed as inhibition of host versus graft reaction by measuring popliteal lymph nodes weight dosed orally at 5 mL/kg once daily for 4 successive days starting on day of spleen cell injection; type: functional; settings: po, read-out: ID50 (the source's name)
How it was run: (§2)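 Lewis rats received 1×10^7 WKAH/Hkm splenocytes intracutaneously into both hind footpads. Syngeneic controls received Lewis splenocytes. Compound suspended in 0.5% tragacanth, given orally at 5 mL/kg once daily for 4 days from the day of cell injection; 5 rats/group. Popliteal lymph node weight gain measured relative to allogeneic control. ID50 by least squares from at least three doses.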

[4] = Drug metabolism in rat plasma assessed as compound phosphorylation at 100 ug/ml at 37 degC after 3 hrs by HPLC method; type: ADME, cell-free; settings: read-out: Drug metabolism
How it was run: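 Rat whole blood, citrate-treated, spiked with compound from 100 µg/mL DMSO stock and held 3 h at 37 °C. Methanol quench, centrifugation twice at 4 °C, reversed-phase HPLC with CH3CN/0.1% TFA gradient. Phosphorylation given as ratio of HPLC peak areas of phosphate to remaining parent.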

Rattus norvegicus [5] = experiment: Drug level in Wistar Imamichi rat at 1 to 30 mg/kg, po; type: ADME, organism-based; design: dose 1-30 mg/kg, route oral; settings: in vivo
[6] = Cmax in rat at 1 mg/kg, po; type: ADME, organism-based; design: dose 1 mg/kg, route oral; settings: in vivo
How it was run: (§3)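 Single oral dose of 1.0 mg/kg parent compound in rats, n = 2 or 3. Plasma levels measured for parent and its phosphate. Cmax, AUC0-48 and T1/2 derived from plasma concentration. Half-life of phosphate taken from plasma phosphate level after dosing at 1.0 mg/kg p.o., n = 2.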

[7] = AUC (0 to 48 hrs) in rat at 1 mg/kg, po; type: ADME, organism-based; design: time < 48 hr, dose 1 mg/kg, route oral; settings: plasma; how it was run: as §3
[8] = Half life in rat at 1 mg/kg, po; type: ADME, organism-based; design: dose 1 mg/kg, route oral; settings: in vivo; how it was run: as §3
[9] = Metabolic stability in rat hepatic microsomes assessed as parent compound remaining after 30 mins at 37 degC; type: ADME, microsome; settings: liver microsomes
How it was run: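 Compound incubated with rat hepatic microsomes for 30 min at 37 °C; percentage of compound remaining reported.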

Rattus norvegicus [10] = experiment: Induction of lymphopenia in Lewis rat assessed as reduction in lymphocyte numbers at 0.1 mg/kg, po after 4 hrs by automatic hemacytometry relative to untreated control; type: functional; design: scale not given: the % may be the effect or the level left
How it was run: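 Male Lewis rats, 5 weeks old, 5 per group, given saline vehicle or 0.1 mg/kg compound orally. EDTA blood drawn before and 4 h after dosing. Lymphocytes counted by automatic hemacytometer; untreated rats also counted.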

[11] = Half life in Lewis rat at 1 mg/kg, po; type: ADME, organism-based; design: dose 1 mg/kg, route oral; settings: in vivo; how it was run: as §3
Rattus norvegicus [12] = experiment: Immunosuppressive activity in Lewis rat injected with WKAH/Hkm rat spleen cells assessed as inhibition of host versus graft reaction by measuring popliteal lymph nodes weight dosed orally at 1 mg/kg once daily for 4 successive days starting on day of spleen cell injection; type: functional; settings: route oral; how it was run: as §2

Sphingosine 1-phosphate receptor 1, sequence (P21453 whole entry): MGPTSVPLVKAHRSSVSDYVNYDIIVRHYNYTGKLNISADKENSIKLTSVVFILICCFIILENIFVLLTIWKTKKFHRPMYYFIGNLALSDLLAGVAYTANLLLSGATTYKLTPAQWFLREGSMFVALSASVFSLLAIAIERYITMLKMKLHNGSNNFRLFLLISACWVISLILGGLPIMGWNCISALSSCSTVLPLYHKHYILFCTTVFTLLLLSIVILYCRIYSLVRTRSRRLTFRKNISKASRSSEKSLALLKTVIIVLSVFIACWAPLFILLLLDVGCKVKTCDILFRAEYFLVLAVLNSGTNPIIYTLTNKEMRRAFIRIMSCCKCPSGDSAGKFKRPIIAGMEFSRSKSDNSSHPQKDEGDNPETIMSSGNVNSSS

SMILES | EC50 [1] [nM] | EC50 [2] [nM] | Ratio EC50 (Homo sapiens) | metabolised at 3 h, 100 ug/ml [4] [%] | Cmax [6] [ng/mL] | AUC(0-t) at 48 h [7] [ng·h/mL] | half-life [8] [h] | remaining at 0.5 h [9] [%] | further results
Cc1ccc(CCCC(=O)c2ccc(COC[C@@](C)(N)COP(=O)(O)O)c(F)c2)cc1 | 2.8 | 60 | 21 |  |  |  |  |  | 
Cc1ccc(CCCC(=O)c2ccc(COC[C@@](C)(N)CO)c(Cl)c2)cc1.Cl |  |  |  | 83.8 | 18 | 144 | 4.6 | 38 | ED50 (Rattus norvegicus [3]): 0.39 mg/kg; Drug uptake (Rattus norvegicus [5]): Dose-dependent effect
Cc1ccc(CCCC(=O)c2ccc(COC[C@@](C)(N)CO)cc2)cc1.Cl |  |  |  | 39.5 | 13 | 120 | 5.7 | 51 | Activity (Rattus norvegicus [10]): 39.5%; ED50 (Rattus norvegicus [3]): 0.27 mg/kg; half-life [11]: 7.8 h
Cc1ccc(CCCC(=O)c2cc(C)c(COC[C@@](C)(N)CO)cc2C)cc1 |  |  |  | 6 |  |  |  |  | inhibition in vivo at 1 mg/kg (Rattus norvegicus [12]): 11%
Cc1ccc(CCCC(=O)c2ccc(COC[C@@](C)(N)COP(=O)(O)O)c(C)c2)cc1 | 3 | 180 | 60 |  | 104 | 806 | 4.3 | 92 | 
Cc1ccc(CCCC(=O)c2ccc(COC[C@@](C)(N)COP(=O)(O)O)cc2)cc1 | 7 | 200 | 29 |  | 72 | 799 | 7.8 | 92 | 
CCCCCCCCc1ccc(CCC(N)(CO)CO)cc1 [FINGOLIMOD] |  |  |  |  |  |  |  | 97 | Activity (Rattus norvegicus [10]): 21%; ED50 (Rattus norvegicus [3]): 0.33 mg/kg; half-life [11]: 32 h
CCc1cc(C(=O)CCCc2ccc(C)cc2)ccc1COC[C@@](C)(N)CO |  |  |  | 13.9 |  |  |  |  | inhibition in vivo at 1 mg/kg (Rattus norvegicus [12]): 10%
CCc1cc(C(=O)CCCc2ccc(C)cc2)ccc1COC[C@@](C)(N)COP(=O)(O)O | 2.3 | 12000 | 5220 |  |  |  |  |  | 
CCCCCCCCc1ccc(CC[C@](N)(CO)COP(=O)(O)O)cc1 [FTY720-P] |  |  |  |  |  |  |  | > 100 | 
Cc1ccc(CCCC(=O)c2ccc(COC[C@@](C)(N)COP(=O)(O)O)c(Cl)c2)cc1 | 4 | 220 | 55 |  | 97 | 658 | 4.6 | 86 | 
Cc1ccc(CCCC(=O)c2ccc(COC[C@@](C)(N)CO)c(C)c2)cc1.Cl |  |  |  | 38.4 | 34 | 200 | 4.1 | 36 | ED50 (Rattus norvegicus [3]): 0.43 mg/kg; Drug uptake (Rattus norvegicus [5]): Dose-dependent effect
Cc1ccc(CCCC(=O)c2cc(C)c(COC[C@@](C)(N)COP(=O)(O)O)c(C)c2)cc1 | 2.2 | 340 | 155 |  |  |  |  |  | 
Cc1ccc(CCCC(=O)c2cc(C)c(COC[C@@](C)(N)COP(=O)(O)O)cc2C)cc1 | 6.5 | > 20000 | > 3080 |  |  |  |  |  | 
Cc1ccc(CCCC(=O)c2ccc(COC[C@@](C)(N)COP(=O)(O)O)cc2C)cc1 | 19 | > 20000 | > 1050 |  |  |  |  |  | 
